Assay results as given in ChEMBL document CHEMBL1156600, “Diacarperoxides, norterpene cyclic peroxides from the sponge Diacarnus megaspinorhabdosa” (J Nat Prod, 2008).
≈ marks a conversion by molar mass, not a printed value. Calls of active or inactive are those of the source. The calls are words filed in the database; no cut-off is given here.

Experiments:
HeLa = assay: Cytotoxicity against human HeLa cells by MTT assay; format: functional, cell-based
How it was run: (§1)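 Antiproliferative MTT (microculture tetrazolium) read-out in cancer cell lines: HeLa human cervix carcinoma, L5178Y mouse lymphoma, PC12 rat […] cells.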

[1] = Toxicity in Artemia salina assessed as mortality at 10 ug/ml after 48 hrs; format: organism-based; settings: in vivo, read-out: Activity
PC-12 = assay: Cytotoxicity against rat PC12 cells by MTT assay; format: functional, cell-based; how it was run: as §1
L5178Y = assay: Cytotoxicity against mouse L5178Y cells by MTT assay; format: functional, cell-based; how it was run: as §1
[2] = Toxicity in Artemia salina assessed as mortality at 10 ug/ml after 24 hrs; format: organism-based; settings: in vivo, read-out: Activity

SMILES	EC50 (HeLa)	mortality at 48 h, 10 ug/ml [1]	EC50 (PC-12)	EC50 (L5178Y)	mortality at 24 h, 10 ug/ml [2]	Activity (HeLa)	Activity (PC-12)	Activity (L5178Y)
COC(=O)[C@H](C)[C@H]1CC[C@@](C)(CCC2=C(C)CCCC2(C)C)OO1 [NUAPAPUIN A METHYL ESTER]	5.5 µg/mL (≈ 16.2 µM)	100%	6.2 µg/mL (≈ 18.3 µM)	0.76 µg/mL (≈ 2.25 µM)	100%			
COC(=O)[C@H](C)[C@@H]1CC[C@@](C)(CCC2=C(C)C(=O)CCC2(C)C)OO1 [METHYL DIACARNOATE A]				< 3 µg/mL		inactive	inactive	
C=C1CCCC(C)(C)C1(O)CC/C(C)=C/CC[C@]1(C)CC[C@H]([C@@H](C)C(=O)OC)OO1 (some centres undefined) [EPIMUQUBILIN B]	1 µg/mL (≈ 2.37 µM)	60%	6 µg/mL (≈ 14.2 µM)	< 0.1 µg/mL	45%			
COC(=O)[C@H](C)[C@H]1CC[C@@](C)(CCC2=C(C)C(=O)CCC2(C)C)OO1 [DIACARPEROXIDE A]		55%		> 10 µg/mL	35%	inactive	inactive	
COC(=O)[C@H](C)[C@H]1CC[C@@](C)(CCC2=C(C)C(=O)C[C@@H]3C(C)(C)CCC[C@@]23C)OO1 [DIACARPEROXIDE G]	> 10 µg/mL	60%	> 10 µg/mL	2 µg/mL (≈ 4.76 µM)	50%			
CC1=C(CC/C(C)=C/CC[C@@]2(C)CC[C@@H]([C@H](C)C(=O)O)OO2)C(C)(C)CCC1 [EPIMUQUBILIN A]	7.2 µg/mL (≈ 18.3 µM)	50%	> 10 µg/mL	0.28 µg/mL (≈ 0.713 µM)	25%			
COC(=O)[C@H](C)[C@@H]1CC[C@@](C)(CCC(=O)C(C)(C)CCCC(C)=O)OO1 [DIACARPEROXIDE C]		55%		> 10 µg/mL	35%	inactive	inactive	
CCCC(O)CCC(C)(O)CC/C=C(\C)CCC1=C(C)CCCC1(C)C (centres undefined) [DIACARDIOL A]	> 10 µg/mL	40%	> 10 µg/mL	4.8 µg/mL (≈ 13.2 µM)	20%			
COC(=O)[C@@H](C)[C@@H]1CC[C@](C)(CCC(=O)C(C)(C)CCCC(C)=O)OO1 [DIACARPEROXIDE B]		55%		10 µg/mL (≈ 27 µM)	45%	inactive	inactive	
CC1=C(CC[C@]2(C)CC[C@H]([C@@H](C)C(=O)O)OO2)[C@@]2(C)CCCC(C)(C)[C@@H]2CC1=O [DIACARPEROXIDE F]	0.6 µg/mL (≈ 1.48 µM)		0.8 µg/mL (≈ 1.97 µM)	0.06 µg/mL (≈ 0.148 µM)				
CC1=C(CC[C@]2(C)CC[C@H]([C@@H](C)C(=O)O)OO2)[C@]2(C)CCCC(C)(C)[C@H]2CC1 [DIACARPEROXIDE D]	0.17 µg/mL (≈ 0.433 µM)		8.1 µg/mL (≈ 20.6 µM)	< 0.1 µg/mL				
COC(=O)[C@H](C)[C@@H]1CC[C@@](C)(CCC2=C(C)CCCC2(C)C)OO1		65%			25%	inactive	inactive	inactive
